# Results as given in ChEMBL document CHEMBL3992514, “Synthesis, biological characterisation and structure activity relationships of aromatic bisamidines active against Plasmodium falciparum” (Eur J Med Chem, 2017).
# Assays:
# Plasmodium falciparum [1] = assay: Antiparasitic activity against drug-resistant Plasmodium falciparum Dd2 infected in erythrocytes assessed as growth inhibition after 48 hrs by [3H]-hypoxanthine incorporation assay; type: functional, cell-based
# Plasmodium falciparum [2] = assay: Antiparasitic activity against drug-sensitive Plasmodium falciparum 3D7 infected in erythrocytes assessed as growth inhibition after 48 hrs by SYBR green 1 dye-based flow cytometry; type: functional, cell-based; conditions: 3D7, 48 h
# HEK293 = assay: Cytotoxicity against HEK293 cells assessed as decrease in cell viability after 24 hrs by Alamar blue assay; type: ADME, cell-based; conditions: Homo sapiens, HEK293, 24 h
# [3] = Selectivity index, ratio of IC50 for HEK293 cells to IC50 for drug-resistant Plasmodium falciparum Dd2 infected in erythrocytes; conditions: human
# [4] = Selectivity index, ratio of IC50 for HEK293 cells to IC50 for drug-sensitive Plasmodium falciparum 3D7 infected in erythrocytes; conditions: human
# [5] = Cmax in Sprague-Dawley albino rat at 1 mg/kg, po; type: ADME, organism-based; parameters: dose 1 mg/kg, route oral; conditions: in vivo
# [6] = Half life in Sprague-Dawley albino rat at 1 mg/kg, po; type: ADME, organism-based; conditions: in vivo
# [7] = Oral bioavailability in Sprague-Dawley albino rat at 1 mg/kg; type: ADME, organism-based; conditions: in vivo
# [8] = Cmax in Swiss Webster mouse at 30 mg/kg, po; type: ADME, organism-based; parameters: dose 30 mg/kg, route oral; conditions: in vivo
# [9] = Half life in Swiss Webster mouse at 30 mg/kg, po; type: ADME, organism-based; conditions: in vivo
# [10] = Oral bioavailability in Swiss Webster mouse at 30 mg/kg; type: ADME, organism-based; conditions: in vivo
# Giardia intestinalis = assay: Antiparasitic activity against Giardia lamblia; type: functional; conditions: Giardia duodenalis
# Leishmania sp. = assay: Antiparasitic activity against Leishmania spp.; type: functional
# Plasmodium vivax = assay: Antimalarial activity against hypnozoite-stage Plasmodium vivax in infected patient assessed as cure rate at 100 mg, po bid administered for 5 days measured every 12 hrs up to day 7, and on day 10, 14, 21, and 28 by Giemsa staining-based assay relative to control; type: functional
# Plasmodium falciparum [11] = assay: Antimalarial activity against Plasmodium falciparum in infected patient assessed as cure rate at 100 mg, po bid administered for 5 days measured every 12 hrs up to day 7, and on day 10, 14, 21, and 28 by Giemsa staining-based assay relative to control; type: functional
# [12] = Cytotoxicity against HEK293 cells assessed as cell viability at 50 uM after 24 hrs by Alamar blue assay relative to control; type: cell-based; conditions: human, read-out: Activity
# How it was run: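 HEK293 cells kept in DMEM with 10% FCS and 5 mM glutamine at 37 °C, 5% CO2; seeded at 1.5 × 10^3 cells per well, compound added immediately at 50 µM. After 24 h AlamarBlue added, incubated a further 21 h; resorufin fluorescence read at Ex 560/Em 590 nm. Triplicates over three independent experiments.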
SMILES,IC50 (Plasmodium falciparum [1]),IC50 (Plasmodium falciparum [2]),IC50 (HEK293),selectivity ratio [3],selectivity ratio [4],further results
Cc1c(-c2ccc(C(=N)NC(C)C)cc2)oc(-c2ccc(C(=N)NC(C)C)cc2)c1C,0.09 µM,0.038 µM,309 µM,3430,8130,
N=C(N)c1ccc(-c2cc(CC(=O)N3CCN(C(=O)c4ccccc4)CC3)c(-c3ccc(C(=N)N)cc3)o2)cc1,> 10 µM,> 10 µM,> 50 µM,,,
N=C(N)c1ccc(-c2cc(CC(=O)N3CCOCC3)c(-c3ccc(C(=N)N)cc3)o2)cc1,> 10 µM,> 10 µM,> 50 µM,,,
N=C(N)c1ccc(-c2cc(CC(=O)N3CCN(C(c4ccc(F)cc4)c4ccc(F)cc4)CC3)c(-c3ccc(C(=N)N)cc3)o2)cc1,6.63 µM,1.7 µM,> 50 µM,> 8,> 30,
CN(C)CCCNC(=O)Cc1cc(-c2ccc(C(=N)N)cc2)oc1-c1ccc(C(=N)N)cc1,> 10 µM,> 10 µM,> 50 µM,,,
N=C(N)c1ccc(-c2cc(CC(=O)N3CCCCC3)c(-c3ccc(C(=N)N)cc3)o2)cc1,,5.13 µM,> 50 µM,,> 9,
COCc1c(-c2ccc(C(=N)N)cc2)oc(-c2ccc(C(=N)N)cc2)c1COC,0.9 µM,1.04 µM,> 50 µM,> 56,> 48,
CN(C)C(=O)Cc1cc(-c2ccc(C(=N)N)cc2)oc1-c1ccc(C(=N)N)cc1,3.83 µM,5.76 µM,> 50 µM,> 13,> 8,
Cc1c(-c2ccc(C(=N)N)cc2)oc(-c2ccc(C(=N)N)cc2)c1C,0.06 µM,0.033 µM,74 µM,1230,2240,
CO/N=[14C](/N)c1ccc(-c2ccc(-c3ccc(/[14C](N)=N\OC)cc3)o2)cc1,,,,,,Cmax [5]: 26.1 ng/mL; half-life [6]: 0.9 h; bioavailability [7]: 11%
N=C(N)c1ccc(-c2cc(CC(=O)NCCc3ccccc3)c(-c3ccc(C(=N)N)cc3)o2)cc1,1.19 µM,1.18 µM,> 50 µM,> 42,> 42,
N=C(N)c1ccc(-c2cc(CC(=O)NCC(c3ccccc3)c3ccccc3)c(-c3ccc(C(=N)N)cc3)o2)cc1,1.43 µM,1.39 µM,> 50 µM,> 35,> 36,
N=C(N)c1ccc(-c2cc(CC(=O)N3CCN(CCO)CC3)c(-c3ccc(C(=N)N)cc3)o2)cc1,> 10 µM,> 10 µM,> 50 µM,,,
Cc1c(-c2ccc(C(=N)NCC(C)C)cc2)oc(-c2ccc(C(=N)NCC(C)C)cc2)c1C,0.15 µM,0.038 µM,33.1 µM,220,870,
N=C(N)c1ccc(-c2ccc(-c3ccc(C(=N)N)cc3)o2)cc1 [FURAMIDINE],0.05 µM,0.011 µM,178 µM,,,Cmax [8]: 8 nM; half-life [9]: 107 h; bioavailability [10]: 0.2%; IC50 (Giardia intestinalis): 0.2 µM; IC50 (Leishmania sp.): 2.8 µM
N=C(N)c1ccc(NC(=NCCc2ccccc2)Nc2ccc(C(=N)N)cc2)cc1,> 10 µM,> 10 µM,> 50 µM,,,
CSCCCNC(=O)Cc1cc(-c2ccc(C(=N)N)cc2)oc1-c1ccc(C(=N)N)cc1,5.43 µM,6.61 µM,> 50 µM,> 10,> 7,
CCN(CC)CCN=C(Nc1ccc(C(=N)N)cc1)Nc1ccc(C(=N)N)cc1,> 10 µM,> 10 µM,> 50 µM,,,
CONC(=N)c1ccc(-c2oc(-c3ccc(C(=N)NOC)cc3)c(C)c2C)cc1,10.6 µM,> 1 µM,> 50 µM,> 5,,
CN(C)CCNC(=O)Cc1cc(-c2ccc(C(=N)N)cc2)oc1-c1ccc(C(=N)N)cc1,> 10 µM,> 10 µM,> 50 µM,,,
CCN(CC)CCNC(=O)Cc1cc(-c2ccc(C(=N)N)cc2)oc1-c1ccc(C(=N)N)cc1,> 10 µM,> 10 µM,> 50 µM,,,
CNC(=O)Cc1cc(-c2ccc(C(=N)N)cc2)oc1-c1ccc(C(=N)N)cc1,3.07 µM,5.41 µM,> 50 µM,> 16,> 9,
N=C(N)c1ccc(-c2cc(CC(=O)NCCCc3ccccc3)c(-c3ccc(C(=N)N)cc3)o2)cc1,1.67 µM,0.77 µM,> 50 µM,> 30,> 65,

SMILES,IC50 (Plasmodium falciparum [1]),IC50 (Plasmodium falciparum [2]),IC50 (HEK293),selectivity ratio [3],selectivity ratio [4],further results
CONC(=N)c1ccc(-c2ccc(-c3ccc(C(=N)NOC)cc3)o2)cc1 [PAFURAMIDINE],,,,,,Activity (Plasmodium vivax): >95%; Activity (Plasmodium falciparum [11]): >95%
N=C(N)c1ccc(-c2cc(CC(=O)N3CCN(c4ncccn4)CC3)c(-c3ccc(C(=N)N)cc3)o2)cc1,17.4 µM,7.54 µM,> 50 µM,> 3,> 7,
CCOCc1c(-c2ccc(C(=N)N)cc2)oc(-c2ccc(C(=N)N)cc2)c1COCC,0.85 µM,1.19 µM,> 50 µM,> 59,> 42,
COCc1c(-c2ccc(C(=N)N)cc2)oc(-c2ccc(C(=N)N)cc2)c1Cl,0.09 µM,0.16 µM,209 µM,2320,1310,
N=C(N)c1ccc(-c2cc(CC(=O)NCCN3CCOCC3)c(-c3ccc(C(=N)N)cc3)o2)cc1,> 10 µM,> 10 µM,> 50 µM,,,
N=C(N)c1ccc(-c2cc(CC(=O)N3CCN(C(c4ccccc4)c4ccccc4)CC3)c(-c3ccc(C(=N)N)cc3)o2)cc1,5.33 µM,1.43 µM,> 50 µM,> 10,> 35,
Cc1c(-c2ccc(C(=N)NO)cc2)oc(-c2ccc(C(=N)NO)cc2)c1C,7.15 µM,> 1 µM,> 50 µM,> 10,,
CCNC(=N)c1ccc(-c2oc(-c3ccc(C(=N)NCC)cc3)c(C)c2C)cc1,0.03 µM,0.02 µM,33.3 µM,1110,1660,
CN(C)CCCCNC(=O)Cc1cc(-c2ccc(C(=N)N)cc2)oc1-c1ccc(C(=N)N)cc1,> 10 µM,> 10 µM,> 50 µM,,,
CN1CCN(C(=O)Cc2cc(-c3ccc(C(=N)N)cc3)oc2-c2ccc(C(=N)N)cc2)CC1,> 10 µM,> 10 µM,> 50 µM,,,
CCCOCc1c(-c2ccc(C(=N)N)cc2)oc(-c2ccc(C(=N)N)cc2)c1Cl,0.14 µM,0.09 µM,,,,"viability at 24 h, 50 µM [12]: 1%"
N=C(N)c1ccc(-c2cc(CC(=O)NCCN3CCCCC3)c(-c3ccc(C(=N)N)cc3)o2)cc1,> 10 µM,> 10 µM,> 50 µM,,,
N=C(N)c1ccc(-c2cc(CC(=O)NCC3CCCCC3)c(-c3ccc(C(=N)N)cc3)o2)cc1,2.42 µM,,> 50 µM,> 20,,
N=C(N)c1ccc(NC(=NCCN2CCCCC2)Nc2ccc(C(=N)N)cc2)cc1,> 10 µM,> 10 µM,> 50 µM,,,
CN(C)CCN=C(Nc1ccc(C(=N)N)cc1)Nc1ccc(C(=N)N)cc1,> 10 µM,> 10 µM,> 50 µM,,,
N=C(N)c1ccc(NC(=O)Nc2ccc(C(=N)N)cc2)cc1,0.21 µM,0.046 µM,266 µM,,5780,
CSCCNC(=O)Cc1cc(-c2ccc(C(=N)N)cc2)oc1-c1ccc(C(=N)N)cc1,5.48 µM,6.09 µM,> 50 µM,> 10,> 8,
CN1CCN(CCNC(=O)Cc2cc(-c3ccc(C(=N)N)cc3)oc2-c2ccc(C(=N)N)cc2)CC1,,> 10 µM,> 50 µM,,,
N=C(N)c1ccc(-c2cc(CC(=O)NCCC(c3ccccc3)c3ccccc3)c(-c3ccc(C(=N)N)cc3)o2)cc1,1.47 µM,1.4 µM,> 50 µM,> 34,> 36,
N=C(N)c1ccc(-c2cc(CC(=O)NCCCO)c(-c3ccc(C(=N)N)cc3)o2)cc1,22.2 µM,> 10 µM,> 50 µM,> 3,,
CCCOCc1c(-c2ccc(C(=N)N)cc2)oc(-c2ccc(C(=N)N)cc2)c1COCCC,0.31 µM,0.39 µM,> 50 µM,> 128,> 161,
CC(C)OCc1c(-c2ccc(C(=N)N)cc2)oc(-c2ccc(C(=N)N)cc2)c1COC(C)C,1.2 µM,1.08 µM,> 50 µM,> 42,> 46,
CCOC(=O)Cc1cc(-c2ccc(C(=N)N)cc2)oc1-c1ccc(C(=N)N)cc1,0.86 µM,0.22 µM,232 µM,270,1060,
